Calls of active or inactive are those of the source. The rule behind the calls is not given here.
Assays:
Format in all cases: functional, cell-based
[1] = molecular target: G-protein coupled receptor 68 (Homo sapiens) (UniProt Q15743); assay: (§1) Positive allosteric modulation of human GPR68 expressed in HEK293T cells co-expressing Gs assessed as stimulation of proton-mediated cAMP production by measuring allosteric affinity cooperativity in HBSS buffer containing pH 6.8 to 8.2 HEPES/pH 8.3 to 8.6 TAPS measured after 20 to 30 mins in presence of PDE inhibitor Ro 20-1724 by luciferase-glo reporter gene assay
In short: (§2)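 Transient co-transfection of HEK293T with receptor and GloSensor plasmids using PEI, overnight, then replated in DMEM + 1% dFBS for 6–24 h. Luciferin 3.5 mM loaded for 1 h at 37 °C in HBSS/20 mM TAPS, pH 8.40. Proton series: Ca/Mg-free HBSS with MES (pH 5.60–6.70), HEPES (6.80–8.20) or TAPS (8.30–8.60), plus 10 μM Ro 20-1724. BSA 1 mg/mL added where solubility required. Luminescence read at 20–30 min. At least six 16-point proton curves across modulator concentrations, quadruplicate, ≥3 independent assays.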

[2] = molecular target: G-protein coupled receptor 68 (Homo sapiens) (UniProt Q15743); assay: as §1, with “efficacy” for “allosteric affinity”; in short: as §2
[3] = molecular target: G-protein coupled receptor 68 (Homo sapiens) (UniProt Q15743); assay: as §1, with “index” for “affinity cooperativity”; in short: as §2
[4] = molecular target: G-protein coupled receptor 68 (Homo sapiens) (UniProt Q15743); assay: Positive allosteric modulation of human GPR68 expressed in HEK293T cells co-expressing Gs assessed as stimulation of proton-mediated cAMP production by measuring allosteric binding affinity in HBSS buffer containing pH 6.8 to 8.2 HEPES/pH 8.3 to 8.6 TAPS measured after 20 to 30 mins in presence of PDE inhibitor Ro 20-1724 by luciferase-glo reporter gene assay; in short: as §2

Sequence of G-protein coupled receptor 68 (Homo sapiens) (Q15743 whole entry): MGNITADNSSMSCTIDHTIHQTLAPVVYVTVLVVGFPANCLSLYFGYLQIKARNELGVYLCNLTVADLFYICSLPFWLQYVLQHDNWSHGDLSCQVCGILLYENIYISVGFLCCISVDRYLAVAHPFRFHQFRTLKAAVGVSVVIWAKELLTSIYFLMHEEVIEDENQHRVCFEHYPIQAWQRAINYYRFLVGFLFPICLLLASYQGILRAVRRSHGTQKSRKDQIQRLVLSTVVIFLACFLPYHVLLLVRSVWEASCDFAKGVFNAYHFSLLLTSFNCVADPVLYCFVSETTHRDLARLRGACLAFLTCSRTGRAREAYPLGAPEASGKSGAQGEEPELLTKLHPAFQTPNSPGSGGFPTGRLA

## COc1ccc(-c2nc(N)nc(NCc3ccccc3)n2)c(CO)c1
[1]
  log(activity): 0.46
[2]
  log(activity): 0.14
[3]
  Activity index: 4.97

## CCNc1nc(NCc2ccccc2)nc(-c2ccccc2CO)n1
[1]
  log(activity): 0.47
[2]
  log(activity): 0.25
[3]
  Activity index: 5.34

## Nc1nc(NCc2ccc(F)cc2)nc(-c2ccccc2CO)n1
[1]
  log(activity): 1.09
[2]
  log(activity): 0.36
[3]
  Activity index: 5.42

## Nc1nc(NCc2ccccc2)nc(-c2cc(F)ccc2CO)n1
[1]
  log(activity): 0.91
[2]
  log(activity): 0.2
[3]
  Activity index: 5.69

## CC(O)c1ccccc1-c1nc(N)nc(NCc2ccccc2)n1 (stereo not given)
[1]
  log(activity): inactive
[2]
  log(activity): inactive
[4]
  pKb: inactive
[3]
  Activity_index: inactive

## CNc1nc(NCc2ccccc2)nc(-c2ccccc2CO)n1
[1]
  log(activity): 0.48
[2]
  log(activity): 0.37
[3]
  Activity index: 5.36

## Nc1nc(NCc2ccc(F)cc2)nc(-c2c(F)cccc2CO)n1
[1]
  log(activity): 1.01
[2]
  log(activity): 0.09
[3]
  Activity index: 5.55

## Nc1nc(NCCc2ccccc2)nc(-c2c(F)cccc2CO)n1
[1]
  log(activity): 1.06
[2]
  log(activity): 0.03
[3]
  Activity index: 6.13

## Nc1nc(Nc2ccccc2)nc(-c2ccccc2CO)n1
[1]
  log(activity): 0.72
[2]
  log(activity): 0.4
[3]
  Activity index: 5.04

## CC(C)Oc1ccc(CNc2nc(N)nc(-c3ccccc3CO)n2)cc1
[1]
  log(activity): 0.53
[2]
  log(activity): 0.17
[3]
  Activity index: 5.69

## CCOc1ccc(-c2nc(N)nc(NCc3ccccc3)n2)c(CO)c1
[1]
  log(activity): 0.87
[2]
  log(activity): 0.1
[3]
  Activity index: 5.34

## COc1ccccc1CNc1nc(N)nc(-c2c(F)cccc2CO)n1
[1]
  log(activity): 1.12
[2]
  log(activity): -0.12
[3]
  Activity index: 5.11

## COc1cccc(CO)c1-c1nc(N)nc(NCc2ccccc2)n1
[1]
  log(activity): inactive
[4]
  pKb: inactive
[3]
  Activity_index: inactive

## Nc1nc(NCCc2ccc(Oc3ccccc3)cc2)nc(-c2c(F)cccc2CO)n1
[1]
  log(activity): 1.14
[2]
  log(activity): -0.06
[3]
  Activity index: 6.14

## Nc1nc(NCc2ccccc2)nc(-c2cc(Cl)ccc2CO)n1
[1]
  log(activity): 1.2
[2]
  log(activity): 0.09
[3]
  Activity index: 5.78

## COc1ccccc1CNc1nc(N)nc(-c2ccccc2CO)n1
[1]
  log(activity): 0.98
[2]
  log(activity): 0.06
[3]
  Activity index: 5.03

## CNCc1ccccc1-c1nc(N)nc(NCc2ccccc2)n1
[1]
  log(activity): inactive
[2]
  log(activity): inactive
[4]
  pKb: inactive
[3]
  Activity_index: inactive

## Nc1nc(NCc2ccccc2Cl)nc(-c2ccccc2CO)n1
[1]
  log(activity): 0.64
[2]
  log(activity): 0.23
[3]
  Activity index: 5.94

## Nc1nc(NCc2ccccc2)nc(-c2c(F)cccc2CO)n1
[1]
  log(activity): 1.15
[2]
  log(activity): 0.35
[3]
  Activity index: 5.19

## Cc1cccc(CNc2nc(N)nc(-c3ccccc3CO)n2)c1
[1]
  log(activity): 0.92
[2]
  log(activity): 0.25
[3]
  Activity index: 5.57

## Nc1nc(NCCc2ccc(Oc3ccccc3)cc2)nc(-c2cc(Cl)ccc2CO)n1
[1]
  log(activity): 1.39
[2]
  log(activity): -0.04
[3]
  Activity index: 5.87

## Nc1nc(NCc2ccccc2)nc(-c2c(Cl)cccc2CO)n1
[1]
  log(activity): 1.25
[2]
  log(activity): -0.12
[3]
  Activity index: 5.56

## Nc1nc(NCc2ccc(C(F)(F)F)cc2)nc(-c2ccccc2CO)n1
[1]
  log(activity): 0.78
[2]
  log(activity): 0.3
[3]
  Activity index: 6.1

## COc1ccc(CO)c(-c2nc(N)nc(NCc3ccccc3)n2)c1
[1]
  log(activity): 0.61
[2]
  log(activity): 0.18
[3]
  Activity index: 4.77

## Nc1nc(NCCc2ccccc2)nc(-c2ccccc2CO)n1
[1]
  log(activity): 0.88
[2]
  log(activity): 0.24
[3]
  Activity index: 5.62

## Nc1nc(NCc2ccccc2)nc(-c2cccc(F)c2CO)n1
[1]
  log(activity): 0.59
[2]
  log(activity): 0.27
[3]
  Activity index: 4.86

## Nc1nc(NCc2ccccc2)nc(-c2ccccc2)n1
[1]
  log(activity): inactive
[2]
  log(activity): inactive
[4]
  pKb: inactive
[3]
  Activity_index: inactive

## Nc1nc(NCc2ccccc2F)nc(-c2c(F)cccc2CO)n1
[1]
  log(activity): 1.09
[2]
  log(activity): 0.09
[3]
  Activity index: 5.4

## NCc1ccccc1-c1nc(N)nc(NCc2ccccc2)n1
[1]
  log(activity): 0.86
[2]
  log(activity): 0.3
[3]
  Activity index: 5.01

## Nc1nc(NCCCc2ccc(Oc3ccccc3)cc2)nc(-c2ccccc2CO)n1
[1]
  log(activity): 1.19
[2]
  log(activity): -0.01
[3]
  Activity index: 5.84

## Nc1nc(NCc2ccc(Oc3ccccc3)cc2)nc(-c2cc(Cl)ccc2CO)n1
[1]
  log(activity): 1.05
[2]
  log(activity): 0.03
[3]
  Activity index: 5.78

## Nc1nc(NCCCc2ccc(Oc3ccccc3)cc2)nc(-c2c(F)cccc2CO)n1
[1]
  log(activity): 1.15
[2]
  log(activity): 0.01
[3]
  Activity index: 6.1

## Nc1nc(NCc2cccc(C(F)(F)F)c2)nc(-c2ccccc2CO)n1
[1]
  log(activity): 0.64
[2]
  log(activity): 0.32
[3]
  Activity index: 6.07

## Nc1nc(NCc2cccc(Cl)c2)nc(-c2ccccc2CO)n1
[1]
  log(activity): 0.48
[2]
  log(activity): 0.46
[3]
  Activity index: 5.9

## COc1cccc(-c2nc(N)nc(NCc3ccccc3)n2)c1CO
[1]
  log(activity): 0.4
[2]
  log(activity): 0.3
[3]
  Activity index: 4.86

## Cc1ccccc1-c1nc(N)nc(NCc2ccccc2)n1
[1]
  log(activity): inactive
[2]
  log(activity): inactive
[4]
  pKb: inactive
[3]
  Activity_index: inactive

## Nc1nc(NCCCCc2ccccc2)nc(-c2c(F)cccc2CO)n1
[1]
  log(activity): 1.24
[2]
  log(activity): 0.06
[3]
  Activity index: 5.34

## Nc1nc(NCc2ccccc2)nc(-c2ccc(Cl)cc2CO)n1
[1]
  log(activity): 1.01
[2]
  log(activity): 0.11
[3]
  Activity index: 5.87

## Nc1nc(NCc2ccccc2)nc(-c2ccc(F)cc2CO)n1
[1]
  log(activity): 0.64
[2]
  log(activity): 0.24
[3]
  Activity index: 5.46

## Nc1nc(NCc2ccc(Oc3ccccc3)cc2)nc(-c2ccccc2CO)n1
[1]
  log(activity): 0.95
[2]
  log(activity): 0
[3]
  Activity index: 6.14

## COc1ccc(CNc2nc(N)nc(-c3ccccc3CO)n2)cc1
[1]
  log(activity): 0.78
[2]
  log(activity): 0.49
[3]
  Activity index: 4.61

## Nc1nc(NCCc2ccc(Oc3ccccc3)cc2)nc(-c2ccccc2CO)n1
[1]
  log(activity): 0.83
[2]
  log(activity): 0.03
[3]
  Activity index: 5.9

## Nc1nc(NCCCc2ccccc2)nc(-c2c(F)cccc2CO)n1
[1]
  log(activity): 1.19
[2]
  log(activity): 0.02
[3]
  Activity index: 5.67

## Cc1cccc(CNc2nc(N)nc(-c3c(F)cccc3CO)n2)c1
[1]
  log(activity): 0.84
[2]
  log(activity): 0.14
[3]
  Activity index: 5.42

## Nc1nc(NCc2cccc(F)c2)nc(-c2ccccc2CO)n1
[1]
  log(activity): 0.7
[2]
  log(activity): 0.33
[3]
  Activity index: 5.55

## Nc1nc(NCCCc2ccccc2)nc(-c2ccccc2CO)n1
[1]
  log(activity): 0.81
[2]
  log(activity): 0.08
[3]
  Activity index: 6.11

## Nc1nc(NCCCCc2ccccc2)nc(-c2cc(Cl)ccc2CO)n1
[1]
  log(activity): 1.09
[2]
  log(activity): 0.06
[3]
  Activity index: 6.14

## Nc1nc(NCc2ccccc2C(F)(F)F)nc(-c2ccccc2CO)n1
[1]
  log(activity): 0.6
[2]
  log(activity): 0.31
[3]
  Activity index: 5.96

## COc1cccc(CNc2nc(N)nc(-c3ccccc3CO)n2)c1
[1]
  log(activity): 0.89
[2]
  log(activity): 0.23
[3]
  Activity index: 5.22

## CC(=O)c1ccccc1-c1nc(N)nc(NCc2ccccc2)n1
[1]
  log(activity): inactive
[2]
  log(activity): inactive
[4]
  pKb: inactive
[3]
  Activity_index: inactive

## Nc1cc(-c2ccccc2CO)nc(NCc2ccccc2)n1
[1]
  log(activity): inactive
[2]
  log(activity): inactive
[4]
  pKb: inactive
[3]
  Activity_index: inactive

## Cc1ccc(CNc2nc(N)nc(-c3ccccc3CO)n2)cc1
[1]
  log(activity): 0.9
[2]
  log(activity): 0.32
[3]
  Activity index: 5.6

## CCOc1ccc(CNc2nc(N)nc(-c3ccccc3CO)n2)cc1
[1]
  log(activity): 0.81
[2]
  log(activity): -0.01
[3]
  Activity index: 5.57

## Nc1nc(NCc2ccccc2F)nc(-c2ccccc2CO)n1
[1]
  log(activity): 0.98
[2]
  log(activity): 0.31
[3]
  Activity index: 5.56

## Cc1ccccc1CNc1nc(N)nc(-c2ccccc2CO)n1
[1]
  log(activity): 0.54
[2]
  log(activity): 0.33
[3]
  Activity index: 5.57

## Nc1nc(NCc2ccc(OC3CC3)cc2)nc(-c2ccccc2CO)n1
[1]
  log(activity): 0.67
[2]
  log(activity): 0.04
[3]
  Activity index: 5.77

## CC(C)Oc1ccc(-c2nc(N)nc(NCc3ccccc3)n2)c(CO)c1
[1]
  log(activity): 0.56
[2]
  log(activity): 0.27
[3]
  Activity index: 5.74

## Nc1nc(NCCCCc2ccc(Oc3ccccc3)cc2)nc(-c2ccccc2CO)n1
[1]
  log(activity): 1.03
[2]
  log(activity): 0.09
[3]
  Activity index: 5.94

— ChEMBL document CHEMBL4406806, “Design, Synthesis, and Characterization of Ogerin-Based Positive Allosteric Modulators for G Protein-Coupled Receptor 68 (GPR68)” (J Med Chem, 2019)
